In publication PMC10586019 (ACS Omega, 2023):
In brackets after ≈: the same amount, converted by molar mass. Several values for one entry are separate records, joined by “and”; a condition that tells them apart may be missing. Equal entries are not always repeated. Where a SMILES comes first, the peptide text is derived from it. Where no end group is shown, it is not given here. [ ]: non-standard residue; d: D form. Orn = NCCC[C@H](N)C(=O)O; Ahx = NCCCCCC(=O)O

How the values were obtained:
Vero cells = assay: MTT cytotoxicity, Vero control cells; format: cell-based; details: for CC50 Vero: MTT, peptide 0-200 μg/mL, 2 h, 37 °C, n = 3; for Selectivity Index Vero/HT-29: SI = CC50/IC50
Method in brief: (§1)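 Cells are grown in RPMI-1640 with 10% FBS, seeded at 1 × 10^4 per well, and synchronized for 24 h. Medium is replaced with peptide (0–200 μg/mL) in the same medium for 2 h at 37 °C. MTT (5 mg/mL solution) is added for 4 h at 37 °C, and formazan is dissolved in DMSO for 30 min at 37 °C. Absorbance is read at 570 nm.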

[1] = MTT cytotoxicity, Vero control cells; format: cell-based; details: Caco-2
Method in brief: as §1

HEK-293 = assay: MTT cytotoxicity, HEK-293 control cells; format: cell-based; details: for CC50 HEK-293: MTT, peptide 0-200 μg/mL, 2 h, 37 °C, n = 3; for Selectivity Index HEK-293/HT-29: SI = CC50/IC50
Method in brief: as §1

[2] = MTT cytotoxicity, HEK-293 control cells; format: cell-based; details: Caco-2
Method in brief: as §1

human fibroblasts = assay: MTT cytotoxicity, fibroblasts control cells; format: cell-based; details: for CC50 fibroblasts: MTT, peptide 0-200 μg/mL, 2 h, 37 °C, n = 3; for Selectivity Index fibroblasts/HT-29: SI = CC50/IC50
Caco-2 = assay: MTT viability test, Caco-2 colon cancer cells; format: cell-based; details: Caco-2, MTT
erythrocytes = assay: Hemolytic activity; format: cell-based, human; details: SI = hemolysis10%/IC50
Method in brief: (§2)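 Erythrocytes from healthy O+ donors (EDTA blood) are spun at 500 rpm and washed 3× in 0.9% saline. Peptide (final 200 to 6.2 μg mL−1) is mixed 1:1 with 2% hematocrit suspension for 2 h at 37 °C, then spun 2500 rpm for 5 min. Supernatant A450 is read. Positive controls are distilled water and Tween 20; the negative is 0.9% saline. The readout is the concentration causing 10% hemolysis.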

Hemolytic activity = format: cell-based, human; details: Caco-2
Method in brief: as §2

Du-145 = assay: MTT viability test, Du-145 prostate cancer cells; format: cell-based; details: for IC50 Du-145: peptide 0-200 μg/mL during 2 h, mean ± SE n = 3; for IC50: read-out: IC50 Du-145, peptide 0-200 μg/mL during 2 h, mean ± SE n = 3
Method in brief: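 Du-145 cells are seeded at 1 × 10^4 per well and synchronized for 24 h. They are exposed to peptide (0–200 μg/mL) in medium for 2 h at 37 °C. MTT (5 mg/mL solution) is added for 4 h at 37 °C, DMSO solubilization runs 30 min at 37 °C, and A570 is read. Data are mean ± SE, n = 3.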

[3] = MTT cytotoxicity, fibroblasts control cells; format: cell-based, human; details: Caco-2
Galleria mellonella [4] = assay: Galleria mellonella toxicity test; format: in vivo; details: 20-100 mg/Kg, 10 days, Kaplan-Meyer, n = 2
Galleria mellonella [5] = details: at 33 mg/kg; cited from earlier work

Compound | CC50 Vero (Vero cells) | Selectivity Index Vero/HT-29 (Vero cells) | selectivity ratio [1] | CC50 HEK-293 (HEK-293) | Selectivity Index HEK-293/HT-29 (HEK-293) | selectivity ratio [2] | CC50 fibroblasts (human fibroblasts) | Selectivity Index fibroblasts/HT-29 (human fibroblasts) | decrease of IC50 in Caco-2 cells compared to the parent peptide RWQWRWQWR (Caco-2) | Selectivity Index erythrocytes/HT-29 (erythrocytes) | selectivity ratio (Hemolytic activity) | IC50 Du-145 (Du-145) | IC50 (Du-145) | selectivity ratio [3] | toxicity (Galleria mellonella [4]) | fold increase in potency against Caco-2 versus parent peptide (Caco-2) | mortality in Galleria (previous study) (Galleria mellonella [5])
N=C(N)NCCC[C@H](NC(=O)[C@H](Cc1c[nH]c2ccccc12)NC(=O)[C@H](CCC(N)=O)NC(=O)[C@H](Cc1c[nH]c2ccccc12)NC(=O)[C@H](CCCNC(=N)N)NC(=O)[C@H](Cc1c[nH]c2ccccc12)NC(=O)[C@H](CCC(N)=O)NC(=O)[C@H](Cc1c[nH]c2ccccc12)NC(=O)[C@H](CCCNC(=N)N)NC(=O)CCCCCN)C(N)=O [Ahx-[Pal]] (H-[Ahx]RWQWRWQWR-NH2) | 40 μM and 64 μg/mL | 0.3 | 1 | 86 μM and 132 μg/mL | 0.7 | 2.2 | 98 μM and 157 μg/mL | 0.8 | approx. 50% | >1.1 | > 3.1 |  |  |  |  |  | 
RWQWRWQWR-NH2 [[Pal]] | 21 μM and 31 μg/mL |  | 0.2 | 68 μM and 101 μg/mL | 0.7 | 0.8 | > 134 μM and > 200 μg/mL |  |  | 1.3 | 1.6 | 60 µg/mL | 40 µM |  |  |  | 
N=C(N)NCCC[C@H](NC(=O)[C@H](Cc1c[nH]c2ccccc12)NC(=O)[C@H](CCC(N)=O)NC(=O)[C@H](Cc1c[nH]c2ccccc12)NC(=O)[C@@H](N)CCCNC(=N)N)C(=O)N[C@@H](Cc1c[nH]c2ccccc12)C(=O)N[C@@H](CCC(N)=O)C(=O)N[C@@H](Cc1c[nH]c2ccccc12)C(=O)N[C@@H](CCCN)C(N)=O [^9[Orn] [Pal]] (H-RWQWRWQW[Orn]-NH2) | 46 μM and 67 μg/mL | 0.4 | 1.2 | 51 μM and 74 μg/mL | 0.5 | 1.3 | 55 μM and 79 μg/mL | 0.5 | approx. 50% | >1.3 | > 3.4 | 89 µg/mL (≈ 61.6 µM) | 62 µM | 1.4 | did not show any significant toxicity | 2 fold | 
N.N.[Cl][Pt][Cl] [cisplatin] |  |  |  |  |  |  |  |  |  |  |  |  |  |  |  |  | 60%
